In ChEMBL document CHEMBL4351017, “Selenocoumarins as new multitarget antiproliferative agents: Synthesis, biological evaluation and in silico calculations” (Eur J Med Chem, 2019):
Active and inactive are the calls of the source. The calls are words filed in the database; no cut-off is given here.

How the values were obtained:
[1] = tested on: WiDr; assay: Potency index, ratio of GI50 for CDDP to test compound GI50 for antiproliferative activity against human WiDr cells; assay type: functional
[2] = tested on: T47D; assay: Potency index, ratio of GI50 for CDDP to test compound GI50 for antiproliferative activity against human T47D cells; assay type: functional
[3] = tested on: A549; assay: Antiproliferative activity against human A549 cells assessed as growth inhibition measured after 48 hrs by sulforhodamine B assay; assay type: functional; conditions: A549, 48 h
How it was run: (§1)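 NCI protocol with minor modifications. DMSO stocks at 40 mM. Cells exposed for 48 h to serial decimal dilutions, 0.001–100 µM. GI50 in µM from at least two independent experiments, with SD.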

[4] = tested on: SW1573; assay: Antiproliferative activity against human SW1573 cells incubated for 48 hrs in presence of P-gp and CYP3A4/5 inhibitor verapamil by sulforhodamine B assay; assay type: functional; conditions: SW1573, 48 h
How it was run: (§2)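 Wild-type and P-gp-overexpressing SW1573 cells were grown in RPMI 1640 with 1 mM glutamine, 5% FBS and antibiotics at 37 °C. Cells were exposed for 48 h to serial decimal dilutions, 0.001–100 µM, with or without 10 µM verapamil. GI50 values come from at least two independent experiments, with SD.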

[5] = tested on: SW1573; assay: (§3) Resistance factor, ratio of GI50 for antiproliferative activity against human SW1573 cells over-expressing P-gp incubated for 48 hrs in presence of P-gp and CYP3A4/5 inhibitor verapamil by sulforhodamine assay to GI50 for antiproliferative activity against human SW1573 cells incubated for 48 hrs in presence of P-gp and CYP3A4/5 inhibitor verapamil by sulforhodamine B assay; assay type: functional
How it was run: (§4)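 Resistance factor: GI50 in SW1573/PGP divided by GI50 in wild-type SW1573. Both came from 48 h exposure, with or without 10 µM verapamil. GI50 values are from at least two independent experiments.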

[6] = tested on: HeLa; assay: Anticancer activity against human HeLa cells assessed as increase in ROS production at 1 uM measured after 48 hrs by ROS-GloTM H2O2 assay; assay type: functional, cell-based
How it was run: (§5)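 HeLa cells in RPMI 1640 with 1 mM glutamine, 5% FBS and antibiotics, 37 °C, 5% CO2. Exposed to compound at 1 or 10 µM for 48 h. ROS (H2O2) read with a non-lytic, HRP-free luminescent kit per the manufacturer.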

[7] = tested on: SW1573; assay: Antiproliferative activity against human SW1573 cells incubated for 48 hrs in absence of P-gp and CYP3A4/5 inhibitor verapamil by sulforhodamine B assay; assay type: functional; conditions: SW1573, 48 h; how it was run: as §2
[8] = tested on: SW1573; assay: as §3, with “hrs in absence of P-gp” for “hrs in presence of P-gp”, “by sulforhodamine B assay to” for “by sulforhodamine assay to”; assay type: functional; how it was run: as §4
[9] = tested on: SW1573; assay: Antiproliferative activity against human SW1573 cells over-expressing P-gp incubated for 48 hrs in absence of P-gp and CYP3A4/5 inhibitor verapamil by sulforhodamine B assay; assay type: functional; conditions: SW1573, 48 h; how it was run: as §2
[10] = tested on: WiDr; assay: Antiproliferative activity against human WiDr cells assessed as growth inhibition measured after 48 hrs by sulforhodamine B assay; assay type: functional; how it was run: as §1
[11] = tested on: HBL-100; assay: Antiproliferative activity against human HBL100 cells assessed as growth inhibition measured after 48 hrs by sulforhodamine B assay; assay type: functional; conditions: HBL-100, 48 h; how it was run: as §1
[12] = tested on: SW1573; assay: Antiproliferative activity against human SW1573 cells over-expressing P-gp incubated for 48 hrs in presence of P-gp and CYP3A4/5 inhibitor verapamil by sulforhodamine B assay; assay type: functional; conditions: SW1573, 48 h; how it was run: as §2
[13] = Cytotoxicity against human hTERT-BJ cells assessed as growth inhibition measured after 48 hrs by sulforhodamine B assay; assay type: cell-based; conditions: hTERT-BJ cells
How it was run: as §1, with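 “modifications. Human tumour lines or fibroblasts in RPMI 1640 with 1 mM glutamine, 5% FBS and antibiotics, 37 °C, 5% CO2, low passage.” for “modifications.”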

[14] = tested on: T47D; assay: Antiproliferative activity against human T47D cells assessed as growth inhibition measured after 48 hrs by sulforhodamine B assay; assay type: functional; how it was run: as §1
[15] = tested on: HeLa; assay: Antiproliferative activity against human HeLa cells assessed as growth inhibition measured after 48 hrs by sulforhodamine B assay; assay type: functional; how it was run: as §1
[16] = tested on: HeLa; assay: Anticancer activity against human HeLa cells assessed as increase in ROS production at 10 uM measured after 48 hrs by ROS-GloTM H2O2 assay; assay type: functional, cell-based; how it was run: as §5

SMILES	RatioGI50 [1]	RatioGI50 [2]	GI50 [3]	GI50 [4]	RatioGI50 [5]	Activity [6]	GI50 [7]	RatioGI50 [8]	GI50 [9]	GI50 [10]	GI50 [11]	GI50 [12]	GI50 at 48 h [13]	GI50 [14]	GI50 [15]	Activity [16]
Cc1cc(=O)oc2cc(NC(=[Se])Nc3ccc(Br)cc3)ccc12	<=6	<=6	2.7 µM	16 µM	1	Active	11 µM	0.9	9.6 µM	3.5 µM	2.2 µM	16 µM	4.4 µM	2.8 µM	2.2 µM	
CC[C@]1(O)C[C@@H]2CN(CCc3c([nH]c4ccccc34)[C@@](C(=O)OC)(c3cc4c(cc3OC)N(C)[C@H]3[C@@](O)(C(=O)OC)[C@H](OC(C)=O)[C@]5(CC)C=CCN6CC[C@]43[C@@H]65)C2)C1 [VINBLASTINE]				0.0008 µM	1		0.0009 µM		2.05 µM			0.001 µM				
CC(=O)O[C@H]1C(=O)[C@@]2(C)[C@H]([C@H](OC(=O)c3ccccc3)[C@]3(O)C[C@H](OC(=O)[C@H](O)[C@@H](NC(=O)c4ccccc4)c4ccccc4)C(C)=C1C3(C)C)[C@]1(OC(C)=O)CO[C@@H]1C[C@@H]2O [PACLITAXEL]				0.0016 µM	3		0.0015 µM		0.196 µM			0.0042 µM				
Cc1cc(=O)oc2cc(NC(=[Se])Nc3ccccc3)ccc12			28 µM	25 µM	0.8		23 µM	0.9	21 µM	34 µM	28 µM	21 µM	> 100 µM	24 µM	24 µM	Active
COc1ccc(NC(=[Se])Nc2ccc3c(C)cc(=O)oc3c2)cc1			28 µM	10 µM	2.5		14 µM	1.7	24 µM	23 µM	38 µM	25 µM	> 100 µM	33 µM	35 µM	Active
CCCCNC(=[Se])Nc1ccc2c(C)cc(=O)oc2c1	<=6	<=6	3 µM	2.7 µM	0.7	Active	3 µM	0.8	2.3 µM	3.8 µM	2.3 µM	2 µM	3.1 µM	2.9 µM	5.2 µM	
